Only some compounds are listed: those with a hit (about 4.1% of all), similar ones and a draw of the others.
KCNQ1 pot = potentiates or activates the human KCNQ1 potassium channel. B-score at 10 µM. CHO-K1 KCNQ1, thallium flux FluxOR fluorescence; hits give high values. 310,000 tested, 0.35% active. P51787. AID 2648;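 active means fluorescence ratio B-score, a plate-corrected score, at least three library SD, with initial intensity B-score within 5 SD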
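Assay system: CHO-K1 cells stably expressing KCNQ1; Medium: assay buffer with matched DMSO; Also added: K+/Tl+ depolarizing stimulus; Dosing: single dose; Timing: dye 90 min, compound 20 min, room temperature; Measured by: kinetic FluxOR thallium fluorescence, 10-s 1-Hz baseline, 110-s post-stimulus read; Read-out: peak-minus-minimum fluorescence over initial fluorescence, negative-control normalized, B-scored.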
KCNK3 block = human KCNK3 channel inhibition, primary screen; B-score at 10 µM; CHO-KCNK3 thallium flux, FluxOR fluorescence; hits give low values; 340,000 tested, 0.84% active;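 active means B-score under library mean minus 4 SD, starting fluorescence ratio at most library mean plus 5 SD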;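 further: more negative B-score means stronger inhibition of thallium flux through KCNK3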
hERG rescue = hERG (human) protection from proarrhythmic block. 310,000 tested, 0.51% active. Q12809. AID 1511. activation (rescue from dofetilide block), less the hit threshold, % at 10 µM. CHO-hERG, FluxOR thallium flux, dofetilide IC70 present;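 active means activation above the mean of controls blocked by dofetilide plus 5 SD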;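 further: thallium influx through hERG after potassium depolarization seen as dye fluorescence rise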
KCNQ1 block = blocks the human KCNQ1 potassium channel; CHO-K1 KCNQ1, FluxOR thallium flux fluorescence; hits give high values; B-score at 10 µM; AID 2642; 310,000 tested, 1.3% active; P51787;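 active means compounds whose thallium flux B-score, printed positive for inhibition, exceeds three library SD while starting fluorescence stays within three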;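 further: channel opened by potassium depolarization with thallium stimulus after 20 min compound exposure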
Cl transport mod = modulators of human KCC2 chloride dependent transport. B-score of Tl+ flux slope (higher = more flux/activation; lower = inhibition) at 10 µM. 190,000 tested, 2.2% active. Q9H2X9. KCC2 cells, thallium flux FluoZin-2 fluorescence;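 active means thallium flux slope and its plate-corrected score both differing from the plate sample mean at a set confidence after two filtering rounds, in either direction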;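 further: slope of fluorescence scaled to starting intensity during 10 to 20 s after thallium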
Target sequence (Q9H2X9 whole entry, looked up): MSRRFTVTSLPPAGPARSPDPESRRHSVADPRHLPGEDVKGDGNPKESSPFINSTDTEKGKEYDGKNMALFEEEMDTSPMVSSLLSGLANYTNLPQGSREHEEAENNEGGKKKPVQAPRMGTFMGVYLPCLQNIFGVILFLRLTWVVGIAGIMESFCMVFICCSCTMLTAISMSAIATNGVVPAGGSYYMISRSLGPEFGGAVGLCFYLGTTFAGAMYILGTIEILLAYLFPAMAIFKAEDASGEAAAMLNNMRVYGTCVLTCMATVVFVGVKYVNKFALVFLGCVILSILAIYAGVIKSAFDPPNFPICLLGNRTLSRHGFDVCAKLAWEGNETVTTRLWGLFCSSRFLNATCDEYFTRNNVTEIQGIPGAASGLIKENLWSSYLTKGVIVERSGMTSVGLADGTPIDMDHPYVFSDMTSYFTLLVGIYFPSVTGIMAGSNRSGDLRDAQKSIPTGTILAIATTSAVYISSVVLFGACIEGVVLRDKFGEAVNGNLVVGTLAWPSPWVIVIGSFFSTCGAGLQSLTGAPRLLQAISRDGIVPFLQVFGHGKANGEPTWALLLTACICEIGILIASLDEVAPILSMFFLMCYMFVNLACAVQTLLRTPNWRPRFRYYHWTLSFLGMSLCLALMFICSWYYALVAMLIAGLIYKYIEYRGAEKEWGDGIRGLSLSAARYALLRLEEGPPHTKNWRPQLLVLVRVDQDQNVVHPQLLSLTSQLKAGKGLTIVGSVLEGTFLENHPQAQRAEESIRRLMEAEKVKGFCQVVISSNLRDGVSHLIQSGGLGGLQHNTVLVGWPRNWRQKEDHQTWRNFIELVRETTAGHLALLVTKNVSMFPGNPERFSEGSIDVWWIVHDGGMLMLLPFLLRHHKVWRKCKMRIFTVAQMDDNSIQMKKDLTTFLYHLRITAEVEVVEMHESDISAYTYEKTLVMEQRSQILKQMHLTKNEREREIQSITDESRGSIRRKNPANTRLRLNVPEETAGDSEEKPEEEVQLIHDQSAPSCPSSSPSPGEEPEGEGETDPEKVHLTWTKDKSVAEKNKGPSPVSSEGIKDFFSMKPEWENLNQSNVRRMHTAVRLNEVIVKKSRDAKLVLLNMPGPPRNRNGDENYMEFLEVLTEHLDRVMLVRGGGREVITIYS
KCNK9 block = blocks the human KCNK9 two-pore domain potassium channel; Q9NPC2; HEK293 KCNK9, FluxOR thallium flux fluorescence; hits give low values; B-score at 10 µM; 310,000 tested, 1.2% active; AID 488922;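 active means ratio B-score over 3 SD below the library mean, with starting fluorescence within 5 SD of its mean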;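 further: negative B-score means less thallium flux so channel inhibition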
KCNK9 inh conf = confirmation of human KCNK9 potassium channel inhibitors; shares compounds with KCNK9 block; HEK293 KCNK9 cells, FluxOR thallium flux fluorescence; inhibition, % at 10 µM; 4,900 tested, 43% active; AID 492992;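 active means thallium signal inhibited by more than 5 SD of the compound-free buffer control wells, on both duplicate plates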;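 further: 0% = assay buffer control wells without compound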
Kir21 sel = mouse Kir2.1 off-target activity of KCNK9 modulators; shares compounds with KCNK9 block; Kir2.1 cells, FluxOR thallium flux fluorescence; inhibition, % at 10 µM; 4,900 tested, 4% active; AID 492993;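 active means thallium signal drop more than 5 SD beyond the mean of the no-compound control wells, seen in both duplicate plates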;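 further: signal is fluorescence rise after thallium addition divided by baseline fluorescence; plate controls were assay buffer only for no effect and full block by chlorpromazine control for full effect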
KCNK9 uninduced = non-induced cell nonspecific activity of KCNK9 modulators | 4,900 tested, 40% active | inhibition, % at 10 µM | shares compounds with KCNK9 block | AID 492997 | non-induced KCNK9-HEK293, FluxOR thallium flux;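 active means thallium signal drop beyond 5 SD of the untreated control mean, on both duplicate plates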;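 further: plate controls were buffer only IC0 wells for no effect and SID17386958 at its maximal inhibitory level for full effect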
An asterisk follows results filed as active; i = inactive; . = no result shown.

SMILES	KCNQ1 pot	KCNK3 block	hERG rescue	KCNQ1 block	Cl transport mod	KCNK9 block	KCNK9 inh conf	Kir21 sel	KCNK9 uninduced
CCn1cc(C(=O)N2CCCC(C(=O)c3ccc4ccccc4c3)C2)cn1 (stereo not drawn)	i	i	-3.2	i	.	i	i	i	i
C/C(=C/C=N/Nc1nc(N2CCCCC2)nc(N2CCCCC2)n1)c1ccccc1	i	i	-13.2	i	-0.0935	-8.65*	44.5%*	i	i
COC(=O)C1C(=O)C2=C(CC1C)NC(C)=C(C(=O)OCc1ccc(OC)cc1)C2c1ccc(C)o1 (stereo not drawn)	i	i	-11.7	i	0.0766	i	.	.	.
CCC1CCCCN1S(=O)(=O)c1ccc(C(=O)N(CCCN(C)C)c2nc3cc4c(cc3s2)OCO4)cc1 (stereo not drawn)	i	i	-15.9	i	.	i	.	.	.
CC1=CC2(C)C(C3C(C)=CC2(C)C(=O)C3(C)O)C(C)(O)C1=O (stereo not drawn)	.	i	.	.	.	.	.	.	.
CCOc1ccccc1C1c2[nH]c3ccccc3c2C[C@H]2C(=O)N(C3CCN(Cc4ccccc4)CC3)CC(=O)N12 (stereo partly drawn)	i	i	-13.5	i	.	i	i	i	i
Cc1cc(C(=O)N2CCCC(C(=O)c3ccc4ccccc4c3)C2)n(C)n1 (stereo not drawn)	i	i	-5.9	i	-0.747	i	i	i	i
O=C(CN1CCCCC1)Nc1ccc(S(=O)(=O)c2ccc(NC(=O)CN3CCCCC3)cc2)cc1	.	i	.	.	.	.	.	.	.
CCOC(=O)C1=C(CC)Nc2ccccc2N=C1NC(=O)c1oc2ccccc2c1C	i	i	-34.2	i	-3.38	-11.1*	35.0%*	i	27.0%*
Cc1cc(C)c(-c2csc(NC(=O)COC(=O)c3ccc4c(c3)OCO4)n2)c(C)c1	i	i	-2.7	i	-0.112	i	i	i	i
Cc1nnc(-c2ccccc2)c(=O)n1/N=C/c1c(O)ccc2ccccc12	i	i	-5.8	8*	-2.44	-8.84*	38.5%*	i	34.0%*
Cc1cc(C)c(S(=O)(=O)c2ccc(C(C)(C)C)cc2)c(Cl)n1	i	i	-1.2	i	.	i	i	i	i
CSc1ccc(Cl)c(C(=O)NCCOc2ccccc2)c1	i	i	-7.8	i	-2.01	i	.	.	.
CC1CCCC(NC(=O)NC(=O)COC(=O)c2ccc(O)cc2O)C1C (stereo not drawn)	.	i	.	.	.	.	.	.	.
O=C(NNC(=S)Nc1ccc(Cl)cc1Cl)c1ccc(N2CCOCC2)c([N+](=O)[O-])c1	i	i	-10.0	6*	-2.32	i	i	i	i
Brc1ccc(OCc2nnc(SCC3CCCCC3)o2)cc1	i	i	-8.7	i	-0.0438	-8.85*	26.0%*	i	36.0%*
OC(COC(c1ccc(Cl)cc1)c1ccc(Cl)cc1)CN1CCN(c2ccccn2)CC1 (stereo not drawn)	i	i	-34.1	i	0.815	i	i	i	i
O=S(=O)(O)c1ccc2c(c1)C(C(Cl)(Cl)Cl)OC(C(Cl)(Cl)Cl)O2 (stereo not drawn)	.	i	.	.	.	.	.	.	.
Cc1ccc(CSc2ccc(S(=O)(=O)N3CCCC3)cn2)cc1	.	i	.	.	.	.	.	.	.
Cc1ccc(S(=O)(=O)NCc2ccc(C(=O)NC3CCC(O)CC3)cc2)cc1C (stereo not drawn)	.	i	.	.	.	.	.	.	.
COC(=O)CN1C(=O)COc2ccc(S(=O)(=O)NCc3ccccc3)cc21	i	i	-6.4	i	.	i	.	.	.
COc1ccc(CN2CCN(c3ccccc3OC)CC2)c(OC)c1	i	i	-0.9	i	.	i	.	.	.
Cc1ccc2c(c1)N(CC(=O)NCCc1ccccc1)C(=O)c1cccnc1O2	i	i	-10.7	i	.	i	i	i	i
O=[N+]([O-])c1ccc(S(=O)(=O)Nc2nc(-c3ccccc3)cs2)cc1	i	i	-9.7	i	.	i	.	.	.
Cc1ccc(CN2CCN(/N=C/C=C/c3ccccc3[N+](=O)[O-])CC2)cc1	i	i	-10.0	i	0.192	i	i	i	i
SMILES	KCNQ1 pot	KCNK3 block	hERG rescue	KCNQ1 block	Cl transport mod	KCNK9 block	KCNK9 inh conf	Kir21 sel	KCNK9 uninduced
COc1ccccc1/C=C(/CC(=O)NCc1ccc(F)cc1)c1nc2ccccc2s1	i	i	-9.0	i	-0.00989	-16.2*	65.5%*	i	36.5%*
O=C(NC(=S)Nc1ccc(N2CCCC2)cc1)c1ccccc1[N+](=O)[O-]	i	i	-5.7	i	0.166	i	.	.	.
CCc1cc(C(=O)Cc2ccc(F)cc2)c(O)cc1O	i	i	-16.3	i	-1.39	i	.	.	.
CC(C)(C)n1nnnc1C(c1cccs1)N(Cc1cccnc1)Cc1ccccc1Cl (stereo not drawn)	i	i	-8.7	i	-1.13	-19.2*	70.0%*	i	54.5%*
COc1ccccc1NC(=O)CCCCCN1C(=O)c2cccc([N+](=O)[O-])c2C1=O	i	i	-13.4	i	.	i	.	.	.
CC(C)C(=O)N1CCN(c2ccccc2NC(=O)c2ccc(C#N)cc2F)CC1	i	i	-19.8	i	-0.791	i	i	i	i
CCC(C)(O)c1[nH]c2ccc(C(F)(F)F)cc2c1C (stereo not drawn)	i	i	-12.0	i	.	i	.	.	.
CCOC(=O)C1CCNC(=O)C1=O (stereo not drawn)	.	i	.	.	.	.	.	.	.
O=C(O)CCC(=O)Nc1cccc(-c2csc(-c3ccccc3)n2)c1	i	i	-6.2	i	-0.894	i	.	.	.
CCN(CC)S(=O)(=O)c1ccc(O)c(C(=O)OCC(=O)Nc2cc(C)c(C)cc2[N+](=O)[O-])c1	i	i	-10.1	i	-0.0105	-11*	32.5%*	i	26.0%*
CCCCn1c(SCC(=O)c2ccc(O)c(O)c2)nc2ccsc2c1=O	i	i	-19.7	i	-0.844	-16.2*	40.0%*	i	i
O=C(CSc1ccc(-c2cccnc2)nn1)Nc1ccc(F)cc1	i	i	-2.3	i	.	i	.	.	.
CC(C)/C(=N\NC(=O)Nc1ccccc1)c1ccccc1	i	i	-8.1	i	0.0129	i	.	.	.
COc1ccc2oc(C(=O)N3CCN(C(=O)c4ccco4)CC3)c(C)c2c1	i	i	-8.6	i	.	i	.	.	.
COC(=O)c1sccc1NC(=O)Nc1ccc(Cl)c(Cl)c1	i	i	-4.0	i	0.0284	i	.	.	.

Source: PubChem
